Experimental data: ChEMBL document CHEMBL1255544, “Synthesis and evaluation of novel chloropyrrole molecules designed by molecular hybridization of common pharmacophores as potential antimicrobial agents” (2010)
≈ marks a conversion by molar mass, not a printed value. Calls of active or inactive are those of the source. The calls are words filed in the database; no cut-off is given here.

Columns and labels:
Pseudomonas aeruginosa [1] = test: Antimicrobial activity against Pseudomonas aeruginosa ATCC 27853 after 24 hrs by disk diffusion method; type: functional
How it was run: (§1)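 Zone of inhibition by disc diffusion against E. coli ATCC-25922, S. aureus ATCC-25923, P. aeruginosa ATCC-27853 and recultured Klebsiella pneumoniae.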

Pseudomonas aeruginosa [2] = test: Antimicrobial activity against Pseudomonas aeruginosa ATCC 27853 after 24 hrs by broth dilution method; type: functional; conditions: ATCC 27853, 24 h
How it was run: (§2)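 MIC by broth dilution: the lowest concentration (highest dilution) that arrested bacterial or fungal growth. Strains were E. coli ATCC-25922, S. aureus ATCC-25923, P. aeruginosa ATCC-27853 and C. albicans.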

Staphylococcus aureus [3] = test: Antimicrobial activity against Staphylococcus aureus ATCC 25923 after 24 hrs by broth dilution method; type: functional; conditions: ATCC 25923, 24 h; how it was run: as §2
Escherichia coli [4] = test: Antimicrobial activity against Escherichia coli ATCC […] after 24 hrs by broth dilution method; type: functional; how it was run: as §2
Candida albicans [5] = test: Antimicrobial activity against Candida albicans after 48 hrs by agar dilution method; type: functional
How it was run: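 Candida albicans tested by agar dilution, with compounds in DMSO.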

Candida albicans [6] = test: Antimicrobial activity against Candida albicans after 48 hrs by broth dilution method; type: functional; how it was run: as §2
Escherichia coli [7] = test: Antimicrobial activity against Escherichia coli ATCC […] after 24 hrs by disk diffusion method; type: functional; how it was run: as §1
Klebsiella pneumoniae = test: Antimicrobial activity against Klebsiella pneumoniae at 100 ug/ml after 24 hrs by broth dilution method; type: functional, organism-based
Staphylococcus aureus [8] = test: Antimicrobial activity against Staphylococcus aureus ATCC 25923 after 24 hrs by disk diffusion method; type: functional; how it was run: as §1

| Compound | diameter of the inhibition zone (DIZ) (Pseudomonas aeruginosa [1]) | MIC (Pseudomonas aeruginosa [2]) | MIC (Staphylococcus aureus [3]) | MIC (Escherichia coli [4]) | diameter of the inhibition zone (DIZ) (Candida albicans [5]) | MIC (Candida albicans [6]) | diameter of the inhibition zone (DIZ) (Escherichia coli [7]) | Activity (Klebsiella pneumoniae) | diameter of the inhibition zone (DIZ) (Staphylococcus aureus [8]) |
| --- | --- | --- | --- | --- | --- | --- | --- | --- | --- |
| COc1ccc(OC)c(/C=C/C(=O)c2cc(Cl)c[nH]2)c1 | 15 mm | 100 µg/mL (≈ 343 µM) | 12.5 µg/mL (≈ 42.8 µM) | 12.5 µg/mL (≈ 42.8 µM) | 16 mm | 50 µg/mL (≈ 171 µM) | 18 mm | inactive | 19 mm |
| C[C@@H]1[C@H](O)[C@@H](C)/C=C/C=C/C=C/C=C/C=C/C=C/C=C/[C@H](O[C@@H]2O[C@H](C)[C@@H](O)[C@H](N)[C@@H]2O)C[C@@H]2O[C@](O)(C[C@@H](O)C[C@@H](O)[C@H](O)CC[C@@H](O)C[C@@H](O)CC(=O)O[C@H]1C)C[C@H](O)[C@H]2C(=O)O [AMPHOTERICIN B] |  |  |  |  | 25 mm | 1.56 µg/mL (≈ 1.69 µM) |  |  |  |
| O=C(N/N=C/c1ccco1)c1cc(Cl)c[nH]1 | 15 mm | 100 µg/mL (≈ 421 µM) | 25 µg/mL (≈ 105 µM) | 25 µg/mL (≈ 105 µM) | 21 mm | 25 µg/mL (≈ 105 µM) | 23 mm | inactive | 24 mm |
| O=C(N/N=C/c1ccc(Cl)cc1)c1cc(Cl)c[nH]1 | 15 mm | 100 µg/mL (≈ 354 µM) | 3.12 µg/mL (≈ 11.1 µM) | 12.5 µg/mL (≈ 44.3 µM) | 17 mm | 25 µg/mL (≈ 88.6 µM) | 16 mm | inactive | 26 mm |
| COc1ccc(/C=N/NC(=O)c2cc(Cl)c[nH]2)cc1 | 14 mm | 100 µg/mL (≈ 360 µM) | 12.5 µg/mL (≈ 45 µM) | 12.5 µg/mL (≈ 45 µM) | 15 mm | 25 µg/mL (≈ 90 µM) | 10 mm | inactive | 18 mm |
| O=C(N/N=C/c1ccccc1O)c1cc(Cl)c[nH]1 | 14 mm | 100 µg/mL (≈ 379 µM) | 6.25 µg/mL (≈ 23.7 µM) | 6.25 µg/mL (≈ 23.7 µM) | 18 mm | 25 µg/mL (≈ 94.8 µM) | 20 mm | inactive | 17 mm |
| COc1ccc(/C=N/NC(=O)c2cc(Cl)c[nH]2)cc1OC | 16 mm | 100 µg/mL (≈ 325 µM) | 12.5 µg/mL (≈ 40.6 µM) | 12.5 µg/mL (≈ 40.6 µM) | 20 mm | 25 µg/mL (≈ 81.2 µM) | 12 mm | inactive | 20 mm |
| COc1ccc(/C=C/C(=O)c2cc(Cl)c[nH]2)cc1 | 15 mm | 25 µg/mL (≈ 95.5 µM) | 12.5 µg/mL (≈ 47.8 µM) | 12.5 µg/mL (≈ 47.8 µM) | 12 mm | 50 µg/mL (≈ 191 µM) | 16 mm | inactive | 18 mm |
| O=C(N/N=C/c1ccccc1)c1cc(Cl)c[nH]1 | 14 mm | 100 µg/mL (≈ 404 µM) | 12.5 µg/mL (≈ 50.5 µM) | 12.5 µg/mL (≈ 50.5 µM) | 20 mm | 25 µg/mL (≈ 101 µM) | 14 mm | inactive | 17 mm |
| O=C(/C=C/c1ccc(Cl)cc1)c1cc(Cl)c[nH]1 | 16 mm | 100 µg/mL (≈ 376 µM) | 12.5 µg/mL (≈ 47 µM) | 25 µg/mL (≈ 93.9 µM) | 13 mm | 50 µg/mL (≈ 188 µM) | 12 mm | inactive | 16 mm |
| COc1ccc(OC)c(/C=N/NC(=O)c2cc(Cl)c[nH]2)c1 | 15 mm | 100 µg/mL (≈ 325 µM) | 6.25 µg/mL (≈ 20.3 µM) | 12.5 µg/mL (≈ 40.6 µM) | 13 mm | 25 µg/mL (≈ 81.2 µM) | 15 mm | inactive | 20 mm |
